Results reported in article PMC5850608 (Molecular Biology and Evolution, 2017).
Entries after “also recorded” stand apart in the source; their conditions may differ.

Experiments:
EsemOR3 = biological target: T1, EsemOR3 (Eriocrania semipurpurella, UniProt A0A2H4NT95); assay: Fluorescent calcium assay, HEK293 cells expressing EsemOrco and EsemOR3; format: cell-based; settings: for Response of EsemOR3-expressing cells in screening: compounds screened at 30 µM
T1 sequence (A0A2H4NT95 1-441): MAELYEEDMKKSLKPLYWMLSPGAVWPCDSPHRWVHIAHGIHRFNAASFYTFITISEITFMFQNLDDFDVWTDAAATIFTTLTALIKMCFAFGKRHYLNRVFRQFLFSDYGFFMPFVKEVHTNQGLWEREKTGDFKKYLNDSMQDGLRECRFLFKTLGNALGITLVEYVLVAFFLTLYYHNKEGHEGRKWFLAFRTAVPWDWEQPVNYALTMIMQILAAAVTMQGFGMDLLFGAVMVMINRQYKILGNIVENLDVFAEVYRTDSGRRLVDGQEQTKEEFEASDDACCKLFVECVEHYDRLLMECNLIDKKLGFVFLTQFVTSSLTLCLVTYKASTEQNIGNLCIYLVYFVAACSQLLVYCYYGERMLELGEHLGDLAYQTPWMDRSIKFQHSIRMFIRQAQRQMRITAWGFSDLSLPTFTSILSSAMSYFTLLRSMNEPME
T1 sequence (A0A2H4NT96 1-482 partner): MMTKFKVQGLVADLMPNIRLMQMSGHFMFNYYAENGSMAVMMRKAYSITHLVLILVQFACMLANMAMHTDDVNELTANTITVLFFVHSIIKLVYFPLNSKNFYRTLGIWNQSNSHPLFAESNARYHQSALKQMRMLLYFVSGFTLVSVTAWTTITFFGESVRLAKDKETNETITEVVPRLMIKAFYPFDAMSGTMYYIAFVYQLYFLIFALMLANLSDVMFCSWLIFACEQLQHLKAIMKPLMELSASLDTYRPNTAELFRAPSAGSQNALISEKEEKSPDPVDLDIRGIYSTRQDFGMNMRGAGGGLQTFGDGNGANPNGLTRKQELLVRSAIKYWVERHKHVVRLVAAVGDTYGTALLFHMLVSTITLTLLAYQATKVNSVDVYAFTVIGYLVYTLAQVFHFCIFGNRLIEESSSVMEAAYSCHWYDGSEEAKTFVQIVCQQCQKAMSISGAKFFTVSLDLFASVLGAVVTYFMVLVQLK
Procedure, shortened: (§1)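 Inducible TREx HEK293 cells stably carry Myc-tagged Orco plus V5-tagged receptor; non-induced wells serve as control. Cells loaded 30 min RT with 1 µM Fluo4-AM, 0.2% pluronic, in DPBS (Ca2+, Mg2+, 1 mM probenecid, pH 7.1); fluorescence read 1 min after ligand. Screen at 30 µM; dose–response from 150 µM, 1/2 dilutions; Orco agonist 50 µM; 0.5% DMSO vehicle. Triplicate wells, three experiments; EC50 (95% CI) by nonlinear fit.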

EsemOR5 = biological target: T2, EsemOR5 (Eriocrania semipurpurella, UniProt A0A2H4NTA6); assay: Fluorescent calcium assay, HEK293 cells expressing EsemOrco and EsemOR5; format: cell-based; settings: for Response of EsemOR5-expressing cells in screening: compounds screened at 30 µM
T2 sequence (A0A2H4NTA6 1-419): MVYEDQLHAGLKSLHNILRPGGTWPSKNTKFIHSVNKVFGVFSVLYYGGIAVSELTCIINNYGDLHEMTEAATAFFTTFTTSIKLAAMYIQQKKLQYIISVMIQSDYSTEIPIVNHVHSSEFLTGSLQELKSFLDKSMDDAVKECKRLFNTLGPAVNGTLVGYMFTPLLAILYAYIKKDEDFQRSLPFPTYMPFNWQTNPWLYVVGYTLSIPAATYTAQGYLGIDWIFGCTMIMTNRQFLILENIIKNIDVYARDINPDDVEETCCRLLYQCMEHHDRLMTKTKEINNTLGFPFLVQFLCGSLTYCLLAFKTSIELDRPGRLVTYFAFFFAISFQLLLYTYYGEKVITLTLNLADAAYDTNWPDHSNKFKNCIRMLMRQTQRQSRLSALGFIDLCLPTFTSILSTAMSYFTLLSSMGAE
T2 sequence (A0A2H4NT96 1-482 partner): T1 sequence (A0A2H4NT96 1-482 partner)
Procedure, shortened: as §1

E. semipurpurella males = settings: cited from earlier work; for Attraction of E. semipurpurella: sex pheromone components, males but not females, ref Larsson etal. 2002; for Effect on male sex pheromone attraction: ref Kozlov etal. 1996
E. sangii = settings: ref Kozlov etal. 1996; cited from earlier work
EsemOR4 = assay: Fluorescent calcium assay, HEK293 cells expressing EsemOrco and EsemOR4; format: cell-based, Eriocrania semipurpurella; settings: EsemOrco + EsemOR4 cell line, 50 μM, induced cells
Procedure, shortened: as §1

EsemOR6 = assay: Fluorescent calcium assay, HEK293 cells expressing EsemOrco and EsemOR6; format: cell-based, Eriocrania semipurpurella; settings: EsemOrco + EsemOR6 cell line, 50 μM, induced cells
Procedure, shortened: as §1

EsemOR1 = biological target: T3, EsemOR1 (Eriocrania semipurpurella, UniProt A0A2H4NTA3); assay: Fluorescent calcium assay, HEK293 cells expressing EsemOrco and EsemOR1; format: cell-based
T3 sequence (A0A2H4NTA3 1-412): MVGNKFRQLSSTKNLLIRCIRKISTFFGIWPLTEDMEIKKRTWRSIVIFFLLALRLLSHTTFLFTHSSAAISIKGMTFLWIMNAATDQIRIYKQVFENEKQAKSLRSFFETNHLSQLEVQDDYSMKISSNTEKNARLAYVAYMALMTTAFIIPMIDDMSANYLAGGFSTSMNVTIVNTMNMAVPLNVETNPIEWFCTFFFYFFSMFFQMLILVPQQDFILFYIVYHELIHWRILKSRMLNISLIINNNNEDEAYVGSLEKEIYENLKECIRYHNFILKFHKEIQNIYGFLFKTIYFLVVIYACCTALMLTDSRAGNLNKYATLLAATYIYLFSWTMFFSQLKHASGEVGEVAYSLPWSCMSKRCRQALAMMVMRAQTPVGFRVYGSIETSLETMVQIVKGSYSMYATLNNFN
T3 sequence (A0A2H4NT96 1-482 partner): T1 sequence (A0A2H4NT96 1-482 partner)
Procedure, shortened: as §1

| SMILES | Response of EsemOR3-expressing cells in screening (EsemOR3; induced cells) | Response of EsemOR5-expressing cells in screening (EsemOR5; induced cells) | other results |
| --- | --- | --- | --- |
| CCCCCCCCC(C)O (stereo not shown) [2-Decanol] | responded to a lesser extent |  |  |
| CCCCCCC(C)=O [2-Octanone] | responded to a lesser extent | responded |  |
| CCCCCC(O)CC (stereo not shown) [3-Octanol] | responded to a lesser extent |  |  |
| CCC/C=C/COC(C)=O [(E)-2-Hexenyl acetate] |  | responded |  |
| CC(C)=CCC[C@@H](C)O [(R)-6-methyl-5-hepten-2-ol, (R)-6-Methyl-5-hepten-2-ol] | responded to a lesser extent |  |  |
| CCCCC[C@H](C)O [(S)-Heptan-2-ol] | less so; also recorded: responded to some extent |  |  |
| CC/C=C\CCCC(C)=O [(Z)-6-Nonen-2-one] | less so; also recorded: responded to some extent | responded most strongly | Behavioural effect in E. sangii (E. sangii): antagonist; EC50 (EsemOR5): 430 nM; Effect on male sex pheromone attraction (E. semipurpurella males; E. semipurpurella): antagonize male sex pheromone attraction |
| CCCCCCOC(C)=O [Hexyl acetate] |  | responded |  |
| CCCCCCCC(C)=O [Nonan-2-one] | less so; also recorded: more weakly | Weaker responses | Effect on pheromone attraction (E. semipurpurella males; E. semipurpurella, low concentration, ref Larsson etal. (2002)): increases pheromone attraction; Effect on male sex pheromone attraction (E. semipurpurella males; E. semipurpurella): antagonize male sex pheromone attraction |
| CCc1ccc(NC(=O)CSc2nnc(-c3cccnc3)n2CC)cc1 [VUAA1] |  |  | Response to Orco agonist (positive control) (EsemOR4): elicited responses in induced cells; Response to Orco agonist (positive control) (EsemOR5; EsemOrco + EsemOR5 cell line, 50 μM, induced cells): elicited responses in induced cells; Response to Orco agonist (positive control) (EsemOR3; EsemOrco + EsemOR3 cell line, 50 μM, induced cells): elicited responses in induced cells; Response to Orco agonist (positive control) (EsemOR6): elicited responses in induced cells; Response to Orco agonist (positive control) (EsemOR1; EsemOrco + EsemOR1 cell line, 50 μM, induced cells): elicited responses in induced cells |
| C=C1CC/C=C(\C)CC[C@@H]2[C@@H]1CC2(C)C [β-caryophyllene, β-Caryophyllene] |  |  | EC50 (EsemOR1): 2430 nM; Response of EsemOR1-expressing cells in screening (EsemOR1; induced cells, compounds screened at 30 µM): responded |

Second part, led by results:

| Response of EsemOR3-expressing cells in screening (EsemOR3; induced cells) | Response of EsemOR5-expressing cells in screening (EsemOR5; induced cells) | SMILES | other results |
| --- | --- | --- | --- |
| responded to a lesser extent | responded | CCCCCCC(C)O (stereo not shown) [2-Octanol] |  |
| less so | Weaker responses | CC/C=C\CCC[C@@H](C)O [(2R, 6Z)-6-nonen-2-ol, (2R,6Z)-6-Nonen-2-ol] | Attraction of E. semipurpurella (E. semipurpurella males): attractive to males |
| responded most strongly |  | CC/C=C\CCC[C@H](C)O [(2S,6Z)-6-Nonen-2-ol] | Response of EsemOR5-expressing cells in screening (EsemOR5; induced cells, listed as (2 S, 6Z)-6-nonen-2-ol): activated the OR; EC50 (EsemOR3): 560 nM; Attraction of E. semipurpurella (E. semipurpurella males): attractive to males |
| less so | Weaker responses | CCCCCCC[C@H](C)O [(S)-Nonan-2-ol] |  |
| responded to a lesser extent | responded | CC/C=C\CCOC(C)=O [(Z)-3-Hexenyl acetate] |  |
